≈ marks a conversion by molar mass, not a printed value.
Assays:
[1] = tested on: Madin-Darby canine kidney (MDCK) cells with canine MDR1 knocked out; assay: MDCK permeability assay; type: in vitro ADME; conditions: apical to basolateral direction
Outline: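 MDCK cells with endogenous canine MDR1 knocked out. Transport of the test compound was measured in the apical-to-basolateral direction. Permeability was reported in 10^-6 cm/s. Data were accepted only when compound recovery was 70%-130%.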

Kinetic solubility = type: physicochemical; conditions: PBS buffer, pH 7.4, aqueous buffer, kinetic from dmso stock

Row | Compound | permeability (passive diffusion rate), level in words [1] | solubility kinetic at 24 h (Kinetic solubility)
1 | O=C(Cn1ccnc1)Nc1ccc(C2CCCCC2)cc1 [1c] | high | 
2 | CC(=O)N1CC(C(=O)Nc2ccc(C3CCCCC3)cc2)C1 [1i] | high | 

The next lines start with the values.

Row | permeability (passive diffusion rate), level in words [1] | solubility kinetic at 24 h (Kinetic solubility) | Compound
3 | highly permeable |  | CN(Cc1cccnc1)C(=O)c1ccc(C2CCCCC2)cc1 [2c']
4 |  | 136 µM (≈ 46.4 µg/mL) | O=C(Nc1ccc([C@H]2[C@@H](F)[C@@H](F)C[C@@H](F)[C@H]2F)cc1)c1cn[nH]c1 [J-1b]
5 | highly permeable |  | CN(Cc1cccnc1)C(=O)c1ccc([C@H]2[C@@H](F)[C@@H](F)C[C@@H](F)[C@H]2F)cc1 [J-2c']

Source: paper PMC9465827 (ACS Medicinal Chemistry Letters, 2022)
